A selection: hits, their analogues and other compounds. The true share with any hit is near 3.8%.
KCNK9 block: human KCNK9 channel inhibition. B-score at 10 µM. Q9NPC2. HEK293 KCNK9, FluxOR thallium flux fluorescence; active compounds read low. AID 488922. 1.2% of 310,000 active;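 active = ratio B-score over 3 SD below the library mean, with starting fluorescence within 5 SD of its mean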;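 note: negative B-score means less thallium flux so channel inhibition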
Target sequence (Q9NPC2 whole entry, looked up): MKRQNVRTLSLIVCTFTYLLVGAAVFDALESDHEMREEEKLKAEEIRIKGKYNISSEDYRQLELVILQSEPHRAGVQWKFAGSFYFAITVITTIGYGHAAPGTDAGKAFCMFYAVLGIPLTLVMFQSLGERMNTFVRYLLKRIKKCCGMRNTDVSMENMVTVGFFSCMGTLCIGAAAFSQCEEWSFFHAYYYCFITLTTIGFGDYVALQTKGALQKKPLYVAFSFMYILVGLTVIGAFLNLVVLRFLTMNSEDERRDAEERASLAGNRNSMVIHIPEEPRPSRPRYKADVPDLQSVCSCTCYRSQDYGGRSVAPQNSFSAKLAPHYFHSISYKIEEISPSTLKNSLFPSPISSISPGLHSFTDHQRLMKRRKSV
Kir21 block: Kir2.1 (mouse) channel inhibition; P35561; HEK293-Kir2.1, FluxOR thallium flux fluorescence; active compounds read low; B-score at 10 µM; 0.85% of 310,000 active; AID 1672;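 active = fluorescence ratio B-score at or below minus 3 SD of library scores, with starting-brightness B-score within 2 SD, cut at about -4.2 in these data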;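 note: channel flux triggered by added potassium and thallium sulfate stimulus; B-score of peak minus minimum fluorescence over baseline after thallium stimulus; more negative B-score means stronger Kir2.1 block with less thallium influx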
KCNQ1 act: human KCNQ1 channel potentiation or activation; B-score at 10 µM; CHO-K1 KCNQ1, thallium flux FluxOR fluorescence; active compounds read high; AID 2648; 0.35% of 310,000 active;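 active = fluorescence ratio B-score, a plate-corrected score, at least three library SD, with initial intensity B-score within 5 SD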
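Test system: CHO-K1 cells stably expressing KCNQ1 / Medium: assay buffer / Also added: depolarizing K+/Tl+ stimulus, K2SO4 and Tl2SO4 each 12.5 mM in 5x stock / Incubation: 90 min dye loading and 20 min compound exposure, both at room temperature / Signal: thallium influx via FluxOR fluorescence, kinetic imaging / Evaluation: B score of baseline-normalized fluorescence ratio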
KCNK3 block: human KCNK3 channel inhibition, primary screen; CHO-KCNK3 thallium flux, FluxOR fluorescence; active compounds read low; B-score at 10 µM; 0.84% of 340,000 active; AID 602410;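 active = B-score under library mean minus 4 SD, starting fluorescence ratio at most library mean plus 5 SD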;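 note: more negative B-score means stronger inhibition of thallium flux through KCNK3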
hERG protect: shields human hERG channel from block by proarrhythmic agents; CHO-hERG, FluxOR thallium flux, dofetilide IC70 present; 0.51% of 310,000 active; activation (rescue from dofetilide block), less the hit threshold, % at 10 µM; Q12809;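 active = activation above the mean of controls blocked by dofetilide plus 5 SD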;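 note: thallium influx through hERG after potassium depolarization seen as dye fluorescence rise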
KCNQ1 inh: blocks the human KCNQ1 potassium channel; P51787; CHO-K1 KCNQ1, FluxOR thallium flux fluorescence; active compounds read high; B-score at 10 µM; 1.3% of 310,000 active;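 active = compounds whose thallium flux B-score, printed positive for inhibition, exceeds three library SD while starting fluorescence stays within three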;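 note: channel opened by potassium depolarization with thallium stimulus after 20 min compound exposure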
KCNK9 block conf: confirmation of human KCNK9 potassium channel inhibitors; shares compounds with KCNK9 block; HEK293 KCNK9 cells, FluxOR thallium flux fluorescence; inhibition, % at 10 µM; 43% of 4,900 active; AID 492992;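 active = thallium signal inhibited by more than 5 SD of the compound-free buffer control wells, on both duplicate plates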;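 note: 0% = assay buffer control wells without compound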
Kir21 sel: selectivity of KCNK9 modulators against mouse Kir2.1; Kir2.1 cells, FluxOR thallium flux fluorescence; inhibition, % at 10 µM; shares compounds with KCNK9 block; 4% of 4,900 active;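 active = thallium signal drop more than 5 SD beyond the mean of the no-compound control wells, seen in both duplicate plates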;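 note: signal is fluorescence rise after thallium addition divided by baseline fluorescence; plate controls were assay buffer only for no effect and full block by chlorpromazine control for full effect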
KCNK9 uninduced: non-induced cell nonspecific activity of KCNK9 modulators; shares compounds with KCNK9 block; non-induced KCNK9-HEK293, FluxOR thallium flux; inhibition, % at 10 µM; 40% of 4,900 active; AID 492997;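 active = thallium signal drop beyond 5 SD of the untreated control mean, on both duplicate plates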;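 note: plate controls were buffer only IC0 wells for no effect and SID17386958 at its maximal inhibitory level for full effect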
An asterisk follows results filed as active.

Results for Cn1nc(-c2ccccc2)c(-c2nc(-c3ccccc3Cl)no2)c1Cl ?
KCNK9 block: -10*; Kir21 block: -1.2; KCNQ1 act: inactive; KCNK3 block: inactive; hERG protect: 4; KCNQ1 inh: inactive; KCNK9 block conf: 41%*; Kir21 sel: inactive; KCNK9 uninduced: 32%*

How did COc1ccc(C(=O)Nc2ccc(Br)cc2F)cc1S(=O)(=O)N1CCCC1 do in these assays?
KCNK3 block: inactive

What do the screens show for `C=CC[n+]1ccn(-c2nc3ccccc3nc2[N-]S(=O)(=O)c2cccs2)c1`?
KCNK9 block: inactive; Kir21 block: 0.57; KCNQ1 act: inactive; KCNK3 block: inactive; hERG protect: 0; KCNQ1 inh: inactive

What do the screens show for `Cc1cc(/C=c2\sc3nc4ccccc4n3c2=O)c(C)n1-c1ccc(C(=O)O)cc1`?
KCNK9 block: inactive; Kir21 block: -2.5; KCNQ1 act: inactive; KCNK3 block: inactive; hERG protect: -31; KCNQ1 inh: inactive; KCNK9 block conf: inactive; Kir21 sel: inactive; KCNK9 uninduced: inactive

Results for Cn1c(CC(=O)Nc2ccccc2)c(Sc2ccccc2)c2ccccc21 ?
KCNK9 block: inactive; Kir21 block: 0.03; KCNQ1 act: inactive; KCNK3 block: inactive; hERG protect: -10; KCNQ1 inh: inactive; KCNK9 block conf: inactive; Kir21 sel: inactive; KCNK9 uninduced: inactive

What do the screens show for `Cc1cccc(/C=N/n2c(COc3ccccc3)n[nH]c2=S)c1`?
KCNK9 block: -9*; Kir21 block: -0.84; KCNQ1 act: 14*; KCNK3 block: inactive; hERG protect: 1; KCNQ1 inh: inactive; KCNK9 block conf: inactive; Kir21 sel: inactive; KCNK9 uninduced: inactive

Results for CC(Sc1nc(N)cc(=O)[nH]1)C(=O)NCC(=O)Nc1ccc(F)c(F)c1F (stereo not given) ?
KCNK3 block: inactive

How did C[C@H](CO)N1C[C@H](C)[C@@H](CN(C)Cc2ccccc2)Oc2c(NC(=O)Cc3ccccc3)cccc2C1=O do in these assays?
KCNK3 block: inactive

How did CSCc1cc(N2CCOCC2)nc(SCc2ccc(Cl)c(Cl)c2)n1 do in these assays?
KCNK9 block: -9.2*; Kir21 block: -1.2; KCNQ1 act: inactive; KCNK3 block: inactive; hERG protect: -3; KCNQ1 inh: inactive; KCNK9 block conf: 31%*; Kir21 sel: inactive; KCNK9 uninduced: 38%*

How did CC(=O)Nc1ccc(NC(=O)C(C)OC(=O)CCCOc2ccc(Cl)cc2C)cc1 (stereo not given) do in these assays?
KCNK9 block: inactive; Kir21 block: -0.67; KCNQ1 act: inactive; KCNK3 block: inactive; hERG protect: -10; KCNQ1 inh: inactive

Results for CC(C)CSC1=NSC2=NC(=O)/C(=C\c3ccccc3)C(=N)N12 ?
KCNK9 block: inactive; Kir21 block: 1.2; KCNQ1 act: 20*; KCNK3 block: inactive; hERG protect: 22*; KCNQ1 inh: inactive; KCNK9 block conf: inactive; Kir21 sel: inactive; KCNK9 uninduced: inactive

What do the screens show for `Cc1cc(NO)c(C(C)C)cc1N=O`?
KCNK9 block: inactive; Kir21 block: -0.49; KCNQ1 act: inactive; KCNK3 block: inactive; hERG protect: -7; KCNQ1 inh: inactive

Results for COc1ccc(C(=O)NNC(=O)C23CC4CC(CC(C4)C2)C3)cc1OC ?
KCNK3 block: inactive

Results for Cc1ccc(NC(=O)c2cccc3c2C(=O)N(C2CCCCC2)C3)c(C)c1 ?
KCNK9 block: inactive; Kir21 block: -0.05; KCNQ1 act: inactive; KCNK3 block: inactive; hERG protect: -7; KCNQ1 inh: inactive

What do the screens show for `CCOC(=O)c1cnc2c(OC)cccc2c1N1CCN(c2ccccc2OC)CC1`?
KCNK9 block: inactive; Kir21 block: 0.56; KCNQ1 act: inactive; KCNK3 block: inactive; hERG protect: -14; KCNQ1 inh: inactive

What do the screens show for `O=C(Oc1ccc2[nH]cc(CCN3C(=O)c4ccccc4C3=O)c2c1)c1ccco1`?
KCNK9 block: -11*; Kir21 block: -1.6; KCNQ1 act: inactive; KCNK3 block: inactive; hERG protect: -12; KCNQ1 inh: inactive; KCNK9 block conf: 26%*; Kir21 sel: inactive; KCNK9 uninduced: inactive

Results for CCOC(=O)CSc1nc(C2CC2)cc(-c2ccc(Cl)cc2)c1C#N ?
KCNK9 block: -9.5*; Kir21 block: -2.1; KCNQ1 act: inactive; KCNK3 block: inactive; hERG protect: -4; KCNQ1 inh: inactive; KCNK9 block conf: 54%*; Kir21 sel: inactive; KCNK9 uninduced: inactive

How did COc1ccc(C2=NCC(CSc3nnc(-c4ccc5c(c4)OCO5)o3)S2)cc1 (stereo not given) do in these assays?
KCNK9 block: inactive; Kir21 block: 1.4; KCNQ1 act: inactive; KCNK3 block: inactive; hERG protect: -13; KCNQ1 inh: inactive; KCNK9 block conf: inactive; Kir21 sel: inactive; KCNK9 uninduced: inactive

What do the screens show for `c1ccc(C(=C2CCCO2)c2ccccc2)cc1`?
KCNK3 block: inactive

How did CC(C)COc1ccc(C(=O)N(CC(=O)Nc2ccccc2C(F)(F)F)Cc2ccco2)cc1 do in these assays?
KCNK9 block: inactive; Kir21 block: 0.57; KCNQ1 act: inactive; KCNK3 block: inactive; hERG protect: -14; KCNQ1 inh: inactive; KCNK9 block conf: inactive; Kir21 sel: inactive; KCNK9 uninduced: inactive

Results for COc1cc(C)c(NC(=O)C(=S)NCCc2ccccc2)cc1C ?
KCNK9 block: inactive; Kir21 block: 1.2; KCNQ1 act: inactive; KCNK3 block: inactive; hERG protect: -12; KCNQ1 inh: inactive; KCNK9 block conf: inactive; Kir21 sel: inactive; KCNK9 uninduced: inactive

High-throughput results (PubChem)
